# Results published in ChEMBL document CHEMBL4396869, “Design and Synthesis of Selective Phosphodiesterase 4D (PDE4D) Allosteric Inhibitors for the Treatment of Fragile X Syndrome and Other Brain Disorders” (J Med Chem, 2019).
# Active and inactive are the calls of the source. The rule behind the calls is not given here.
# Columns and labels:
# [1] = molecular target: Dual specificity calcium/calmodulin-dependent 3',5'-cyclic nucleotide phosphodiesterase 1B (Homo sapiens, UniProt Q01064); experiment: Inhibition of recombinant human full length N-terminal GST-tagged PDE1B expressed in baculovirus infected Sf9 insect cells using FAM-cAMP as substrate measured after 1 hr by fluorescence assay; settings: sf9, 1 h
# Dual specificity calcium/calmodulin-dependent 3',5'-cyclic nucleotide phosphodiesterase 1B, sequence (Q01064 whole entry): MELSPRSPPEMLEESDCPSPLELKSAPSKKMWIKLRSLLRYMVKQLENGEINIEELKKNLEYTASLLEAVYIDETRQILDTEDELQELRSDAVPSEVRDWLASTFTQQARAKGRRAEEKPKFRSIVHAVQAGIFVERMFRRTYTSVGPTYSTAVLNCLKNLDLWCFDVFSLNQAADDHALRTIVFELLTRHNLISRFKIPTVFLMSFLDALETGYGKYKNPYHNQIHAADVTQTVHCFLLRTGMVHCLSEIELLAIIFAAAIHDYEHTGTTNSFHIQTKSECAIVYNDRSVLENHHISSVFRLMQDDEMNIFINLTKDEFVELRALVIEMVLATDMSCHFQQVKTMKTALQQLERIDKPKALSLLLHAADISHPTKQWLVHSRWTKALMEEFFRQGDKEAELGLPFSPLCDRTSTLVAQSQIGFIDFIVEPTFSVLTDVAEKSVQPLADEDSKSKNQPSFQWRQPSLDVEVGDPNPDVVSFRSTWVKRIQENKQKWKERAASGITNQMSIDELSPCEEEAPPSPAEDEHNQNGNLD
# [2] = Toxicity in rat assessed as effect on CNS up to 60 mg/kg, po; format: organism-based; settings: in vivo
# [3] = Toxicity in rat assessed as weight loss at 100 mg/kg, po; format: organism-based; settings: in vivo
# [4] = molecular target: T1, 3',5'-cyclic-AMP phosphodiesterase 4D (Homo sapiens, UniProt Q08499); experiment: Inhibition of recombinant human N-terminal GST-tagged PDE4D2 (2 to 507 residues) expressed in baculovirus infected Sf9 cells using FAM-cAMP as substrate incubated for 60 mins by fluorescence assay; settings: sf9, 1 h
# T1 sequence (Q08499 whole entry, the tested form may be a part): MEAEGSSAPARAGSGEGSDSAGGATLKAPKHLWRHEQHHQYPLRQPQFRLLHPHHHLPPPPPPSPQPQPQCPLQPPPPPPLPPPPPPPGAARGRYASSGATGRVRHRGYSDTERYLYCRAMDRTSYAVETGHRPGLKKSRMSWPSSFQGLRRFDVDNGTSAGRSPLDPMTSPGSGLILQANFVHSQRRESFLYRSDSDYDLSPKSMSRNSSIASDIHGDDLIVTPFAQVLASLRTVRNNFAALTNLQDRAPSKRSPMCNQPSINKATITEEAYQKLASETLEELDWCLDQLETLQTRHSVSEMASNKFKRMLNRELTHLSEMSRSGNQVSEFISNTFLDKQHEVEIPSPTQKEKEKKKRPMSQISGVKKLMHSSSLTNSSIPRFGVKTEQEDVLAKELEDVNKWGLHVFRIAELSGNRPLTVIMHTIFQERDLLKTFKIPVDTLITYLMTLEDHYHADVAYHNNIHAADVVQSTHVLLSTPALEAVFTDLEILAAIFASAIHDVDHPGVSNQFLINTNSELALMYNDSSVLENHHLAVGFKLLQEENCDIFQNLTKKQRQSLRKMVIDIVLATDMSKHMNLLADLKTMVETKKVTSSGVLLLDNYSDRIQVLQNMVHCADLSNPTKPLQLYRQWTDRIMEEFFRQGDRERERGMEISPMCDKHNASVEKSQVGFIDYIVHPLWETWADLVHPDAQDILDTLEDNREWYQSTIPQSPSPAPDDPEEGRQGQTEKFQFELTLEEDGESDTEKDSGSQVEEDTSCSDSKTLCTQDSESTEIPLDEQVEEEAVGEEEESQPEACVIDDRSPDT
# [5] = Protein binding in rat plasma; format: ADME, cell-free; settings: read-out: PPB
# [6] = Aqueous kinetic solubility of the compound in pH 7.4 PBS buffer at 100 uM measured after 1 hr; format: physicochemical; settings: pH 7.4, 1 h
# [7] = Inhibition of recombinant N-terminal GST-tagged full length human PDE4A1A expressed in baculovirus infected Sf9 cells using FAM-cAMP as substrate incubated for 60 mins by fluorescence assay; settings: sf9, 1 h
# [8] = molecular target: T2, 3',5'-cyclic-AMP phosphodiesterase 4B (Homo sapiens, UniProt Q07343); experiment: Inhibition of recombinant N-terminal GST-tagged full length human PDE4B1 expressed in baculovirus infected Sf9 cells using FAM-cAMP as substrate incubated for 60 mins by fluorescence assay; settings: sf9, 1 h
# T2 sequence (Q07343 whole entry): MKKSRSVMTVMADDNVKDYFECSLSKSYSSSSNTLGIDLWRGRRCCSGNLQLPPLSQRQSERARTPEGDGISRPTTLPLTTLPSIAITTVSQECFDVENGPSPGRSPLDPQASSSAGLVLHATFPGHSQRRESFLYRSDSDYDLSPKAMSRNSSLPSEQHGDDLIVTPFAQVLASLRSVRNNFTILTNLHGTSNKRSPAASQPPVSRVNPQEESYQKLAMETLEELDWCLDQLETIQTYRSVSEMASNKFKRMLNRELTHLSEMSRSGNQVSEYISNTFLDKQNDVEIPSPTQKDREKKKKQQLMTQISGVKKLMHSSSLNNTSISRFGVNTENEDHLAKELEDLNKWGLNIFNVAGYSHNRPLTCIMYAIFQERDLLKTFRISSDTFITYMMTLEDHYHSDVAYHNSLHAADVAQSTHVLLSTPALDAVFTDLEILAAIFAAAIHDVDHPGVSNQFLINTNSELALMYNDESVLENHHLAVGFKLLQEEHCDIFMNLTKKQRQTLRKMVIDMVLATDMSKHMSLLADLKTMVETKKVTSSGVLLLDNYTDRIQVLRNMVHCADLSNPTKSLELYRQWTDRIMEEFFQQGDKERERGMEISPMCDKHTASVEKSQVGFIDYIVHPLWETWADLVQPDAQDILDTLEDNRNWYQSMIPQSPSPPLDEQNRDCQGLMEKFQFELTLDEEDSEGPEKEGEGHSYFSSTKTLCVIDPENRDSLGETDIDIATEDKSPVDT
# [9] = Vascular toxicity in rat during 28 days study by microscopic analysis; settings: in vivo, 672 h
# [10] = molecular target: Dual 3',5'-cyclic-AMP and -GMP phosphodiesterase 11A (Homo sapiens, UniProt Q9HCR9); experiment: Inhibition of recombinant human full length N-terminal GST-tagged PDE11A expressed in baculovirus infected Sf9 cells using FAM-cAMP as substrate incubated for 60 mins by fluorescence assay; settings: sf9, 1 h
# [11] = molecular target: 3',5'-cyclic-AMP phosphodiesterase 4C (Homo sapiens, UniProt Q08493); experiment: Inhibition of recombinant human full length N-terminal GST-tagged PDE4C1 expressed in baculovirus infected Sf9 cells using FAM-cAMP as substrate incubated for 60 mins by fluorescence assay; settings: sf9, 1 h
# [12] = system: Mustela putorius furo; experiment: Induction of emesis in ferret up to 30 mg/kg, po; format: organism-based; settings: in vivo
# [13] = molecular target: cGMP-specific 3',5'-cyclic phosphodiesterase (Homo sapiens, UniProt O76074); experiment: Inhibition of recombinant human N-terminal GST-tagged PDE5A1 expressed in baculovirus infected Sf9 cells using FAM-cGMP as substrate incubated for 60 mins by fluorescence assay; settings: sf9, 1 h
# [14] = Vascular toxicity in dog measured for 90 days; set-up: species or system Canis lupus familiaris; settings: in vivo, 2160 h
# [15] = (§1) Inhibition of recombinant human His6-tagged PDE4D7 UCR1 S129D mutant expressed in baculovirus infected Sf9 insect cells using cAMP as substrate preincubated for 5 to 10 mins followed by substrate addition and measured for 10 mins by yeast myokinase/pyruvate kinase/lactate dehydrogenase-coupled fluorescence assay relative to control
# [16] = molecular target: T2, 3',5'-cyclic-AMP phosphodiesterase 4B; experiment: Inhibition of recombinant N-terminal GST-tagged/C-terminal His-tagged full length human PDE4B2 expressed in baculovirus infected Sf9 cells using FAM-cAMP as substrate incubated for 60 mins by fluorescence assay; settings: sf9, 1 h
# [17] = molecular target: High affinity cGMP-specific 3',5'-cyclic phosphodiesterase 9A (Homo sapiens, UniProt O76083); experiment: Inhibition of recombinant human full length N-terminal GST-tagged PDE9A2 expressed in baculovirus infected Sf9 cells using FAM-cGMP as substrate incubated for 60 mins by fluorescence assay; settings: sf9, 1 h
# [18] = Protein binding in mouse plasma; format: ADME, cell-free; settings: read-out: PPB
# [19] = molecular target: High affinity 3',5'-cyclic-AMP phosphodiesterase 7A (Homo sapiens, UniProt Q13946); experiment: Inhibition of recombinant human N-terminal GST-tagged PDE7A2 (122 to end residues) expressed in baculovirus infected Sf9 cells using FAM-cAMP as substrate incubated for 60 mins by fluorescence assay; settings: sf9, 1 h
# [20] = Toxicity in rat assessed as inappetence at 100 mg/kg, po; format: organism-based; settings: in vivo
# [21] = molecular target: T2, 3',5'-cyclic-AMP phosphodiesterase 4B; experiment: Inhibition of recombinant human N-terminal GST-tagged PDE4B3 (2 to 721 residues) expressed in baculovirus infected Sf9 cells using FAM-cAMP as substrate incubated for 60 mins by fluorescence assay; settings: sf9, 1 h
# [22] = Vascular toxicity in rat measured for 28 days; settings: in vivo, 672 h
# [23] = molecular target: T1, 3',5'-cyclic-AMP phosphodiesterase 4D; experiment: as §1, with “PDE4D2” for “PDE4D7 UCR1 S129D mutant”; settings: sf9, 10 min
# [24] = Oral bioavailability in rat; format: ADME, organism-based; settings: in vivo
# [25] = as §1, with “10 mins in presence of BSA by yeast” for “10 mins by yeast”, “fluorescence assay” for “fluorescence assay relative to control”
# [26] = molecular target: T3, cAMP and cAMP-inhibited cGMP 3',5'-cyclic phosphodiesterase 10A (Homo sapiens, UniProt Q9Y233); experiment: Inhibition of recombinant human N-terminal GST-tagged PDE10A1 (2 to 789 residues) expressed in baculovirus infected Sf9 cells using FAM-cAMP as substrate incubated for 60 mins by fluorescence assay; settings: sf9, 1 h
# T3 sequence (Q9Y233 whole entry, the tested form may be a part): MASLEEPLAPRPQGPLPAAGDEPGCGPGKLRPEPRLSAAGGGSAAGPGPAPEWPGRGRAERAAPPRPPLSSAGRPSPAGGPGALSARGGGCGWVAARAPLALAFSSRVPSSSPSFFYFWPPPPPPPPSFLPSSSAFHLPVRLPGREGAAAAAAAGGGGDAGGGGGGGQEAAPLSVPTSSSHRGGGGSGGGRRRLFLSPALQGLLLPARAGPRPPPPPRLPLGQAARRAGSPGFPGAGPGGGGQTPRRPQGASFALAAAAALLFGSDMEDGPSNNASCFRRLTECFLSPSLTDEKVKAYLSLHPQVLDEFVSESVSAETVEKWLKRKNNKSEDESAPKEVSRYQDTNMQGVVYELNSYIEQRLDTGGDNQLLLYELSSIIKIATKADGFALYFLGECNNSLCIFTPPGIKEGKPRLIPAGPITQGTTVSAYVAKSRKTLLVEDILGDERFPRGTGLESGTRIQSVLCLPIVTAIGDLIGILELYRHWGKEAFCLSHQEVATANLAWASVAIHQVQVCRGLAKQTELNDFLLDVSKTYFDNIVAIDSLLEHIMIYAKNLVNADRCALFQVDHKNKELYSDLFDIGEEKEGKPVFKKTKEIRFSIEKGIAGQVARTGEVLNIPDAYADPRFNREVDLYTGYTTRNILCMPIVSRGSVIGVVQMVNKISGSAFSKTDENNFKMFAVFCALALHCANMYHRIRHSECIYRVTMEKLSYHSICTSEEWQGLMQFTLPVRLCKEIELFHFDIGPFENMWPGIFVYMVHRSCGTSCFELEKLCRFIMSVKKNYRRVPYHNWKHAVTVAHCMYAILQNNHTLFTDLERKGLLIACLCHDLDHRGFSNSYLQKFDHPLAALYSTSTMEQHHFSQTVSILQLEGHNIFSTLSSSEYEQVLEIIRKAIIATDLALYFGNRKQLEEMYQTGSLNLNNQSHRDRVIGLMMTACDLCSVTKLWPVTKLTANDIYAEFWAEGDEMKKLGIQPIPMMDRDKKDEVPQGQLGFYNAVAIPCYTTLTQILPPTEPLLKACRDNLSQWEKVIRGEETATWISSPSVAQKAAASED
# [27] = as §1, with “PDE4D UCR2 deletion” for “PDE4D7 UCR1 S129D”, “mutant catalytic domain” for “mutant”
# [28] = Vascular toxicity in dog during 90 days study by microscopic analysis; set-up: species or system Canis lupus familiaris; settings: in vivo, 2160 h
# [29] = molecular target: Cytochrome P450 2C9 (Homo sapiens, UniProt P11712); experiment: Inhibition of CYP2C9 (unknown origin) by fluorescence-based assay; format: ADME
# Cytochrome P450 2C9, sequence (P11712 whole entry): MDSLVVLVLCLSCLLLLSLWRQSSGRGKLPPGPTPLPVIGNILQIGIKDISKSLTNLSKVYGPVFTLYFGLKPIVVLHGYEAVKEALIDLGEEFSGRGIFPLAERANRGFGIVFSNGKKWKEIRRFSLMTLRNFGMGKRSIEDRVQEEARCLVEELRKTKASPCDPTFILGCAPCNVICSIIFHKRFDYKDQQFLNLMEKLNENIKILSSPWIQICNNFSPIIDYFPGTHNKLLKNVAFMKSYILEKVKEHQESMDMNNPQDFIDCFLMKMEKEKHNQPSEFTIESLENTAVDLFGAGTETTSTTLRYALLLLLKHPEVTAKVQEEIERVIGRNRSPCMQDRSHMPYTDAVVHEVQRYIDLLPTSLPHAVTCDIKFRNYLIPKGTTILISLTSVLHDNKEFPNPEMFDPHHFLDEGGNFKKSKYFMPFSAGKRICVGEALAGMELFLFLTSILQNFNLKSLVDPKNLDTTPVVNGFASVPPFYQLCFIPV
# Outline: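 CYP inhibition run with a fluorescent substrate by a contract laboratory under standard protocols; IC50 reported.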
# [30] = molecular target: Voltage-gated inwardly rectifying potassium channel KCNH2 (Homo sapiens, UniProt Q12809); experiment: Inhibition of human ERG
# Voltage-gated inwardly rectifying potassium channel KCNH2, sequence (Q12809 whole entry, the tested form may be a part): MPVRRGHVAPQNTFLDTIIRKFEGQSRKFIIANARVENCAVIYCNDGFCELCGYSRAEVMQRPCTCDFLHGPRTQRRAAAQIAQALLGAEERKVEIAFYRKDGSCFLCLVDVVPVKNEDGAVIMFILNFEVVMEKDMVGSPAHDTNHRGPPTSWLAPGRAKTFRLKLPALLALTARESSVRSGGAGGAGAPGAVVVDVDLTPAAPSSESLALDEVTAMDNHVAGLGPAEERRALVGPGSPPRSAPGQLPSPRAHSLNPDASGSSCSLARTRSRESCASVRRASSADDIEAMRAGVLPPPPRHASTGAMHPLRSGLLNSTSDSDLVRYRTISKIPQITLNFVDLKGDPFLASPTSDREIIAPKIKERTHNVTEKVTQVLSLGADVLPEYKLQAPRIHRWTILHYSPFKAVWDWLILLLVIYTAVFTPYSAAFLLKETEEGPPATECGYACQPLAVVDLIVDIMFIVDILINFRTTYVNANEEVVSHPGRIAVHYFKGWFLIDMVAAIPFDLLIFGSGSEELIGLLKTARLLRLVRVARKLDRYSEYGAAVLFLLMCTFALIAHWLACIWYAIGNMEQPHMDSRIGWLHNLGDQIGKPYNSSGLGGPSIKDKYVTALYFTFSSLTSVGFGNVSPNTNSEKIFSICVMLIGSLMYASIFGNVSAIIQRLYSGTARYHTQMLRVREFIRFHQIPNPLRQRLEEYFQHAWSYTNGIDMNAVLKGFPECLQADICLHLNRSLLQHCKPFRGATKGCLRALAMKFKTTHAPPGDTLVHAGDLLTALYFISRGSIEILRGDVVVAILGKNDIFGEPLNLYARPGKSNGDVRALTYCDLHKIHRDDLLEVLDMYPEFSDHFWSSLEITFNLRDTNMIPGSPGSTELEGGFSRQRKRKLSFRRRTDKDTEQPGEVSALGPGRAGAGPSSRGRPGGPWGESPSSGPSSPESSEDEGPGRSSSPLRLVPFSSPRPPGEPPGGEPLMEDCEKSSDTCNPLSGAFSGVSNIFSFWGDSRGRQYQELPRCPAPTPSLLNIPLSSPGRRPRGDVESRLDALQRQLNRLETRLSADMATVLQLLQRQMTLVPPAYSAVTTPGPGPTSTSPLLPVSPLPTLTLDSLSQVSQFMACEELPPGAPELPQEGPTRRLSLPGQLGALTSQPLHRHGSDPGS
# [31] = molecular target: cGMP-dependent 3',5'-cyclic phosphodiesterase (Homo sapiens, UniProt O00408); experiment: Inhibition of recombinant human full length N-terminal thrombin cleavage site-fused/GST-tagged PDE2A expressed in baculovirus infected Sf9 insect cells using FAM-cAMP as substrate measured after 60 mins by fluorescence assay; settings: sf9, 1 h
# [32] = Cmax in ICR mouse at 30 mg/kg, po; settings: in vivo
# [33] = Ratio of drug level in C57Bl6 mouse brain to plasma; format: ADME
# [34] = Toxicity in dog assessed as weight loss at 100 mg/kg, po; format: organism-based, Canis lupus familiaris; settings: in vivo
# [35] = Stability in mouse liver microsomes assessed as parent compound remaining at 1 uM measured after 30 mins by LC-MS/MS analysis; format: ADME, Microsome; settings: read-out: Stability
# Outline: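 Liver microsome stability run by a contract lab using standard protocols. Parent compound remaining measured after 30 min incubation.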
# [36] = Protein binding in human plasma; format: ADME, cell-free; settings: read-out: PPB
# [37] = Toxicity in dog assessed as emesis at 100 mg/kg, po; format: organism-based, Canis lupus familiaris; settings: in vivo
# [38] = molecular target: T3, cAMP and cAMP-inhibited cGMP 3',5'-cyclic phosphodiesterase 10A; experiment: Inhibition of recombinant human full length N-terminal GST-tagged PDE10A2 expressed in baculovirus infected Sf9 cells using FAM-cAMP as substrate incubated for 60 mins by fluorescence assay; settings: sf9, 1 h
smiles,measurement,setting,value
O=C(O)Cc1ccc(Cc2cc(-c3cccc(Cl)c3)nc(C(F)(F)F)c2)cc1 [ZATOLMILAST],inhibition (INH),[1],Not Active
same,Activity,[2],Non-Toxic
same,Activity,[3],Toxic
same,inhibition (INH),[4],Not Active
same,fraction unbound,[5],0.002 to 0.005
same,Kinetic_solubility,[6],95 µM
same,inhibition (INH),[7],Not Active
same,inhibition (INH),[8],Not Active
same,Activity,[9],Non-Toxic
same,inhibition (INH),[10],Not Active
same,inhibition (INH),[11],Not Active
same,Activity,[12],Non-Toxic
same,inhibition (INH),[13],Not Active
same,Activity,[14],Non-Toxic
same,Imax,[15],90.2%
same,inhibition (INH),[16],Not Active
same,inhibition (INH),[17],Not Active
same,fraction unbound,[18],0.002 to 0.005
same,inhibition (INH),[19],Not Active
same,Activity,[20],Toxic
same,inhibition (INH),[21],Not Active
same,Activity,[22],Non-Toxic
same,inhibition (INH),[23],Not Active
same,bioavailability,[24],80 to 100%
same,inhibition,[25],Active
same,inhibition (INH),[26],Not Active
same,inhibition,[27],inactive
same,Activity,[28],Non-Toxic
same,IC50,[29],> 51 µM
same,IC50,[30],> 10 µM
same,inhibition (INH),[31],Not Active
same,Cmax,[32],11.475 µg/mL
same,BPR,[33],0.45
same,Activity,[34],Toxic
same,"remaining at 0.5 h, 1 µM",[35],88 to 100%
same,fraction unbound,[36],0.002 to 0.005
same,Activity,[37],Toxic
same,inhibition (INH),[38],Not Active
